Test results taken from ChEMBL document CHEMBL1817652, “Synthesis and mechanistic studies of a mitomycin dimer containing an eight-membered cyclic disulfide” (Bioorg Med Chem, 2011).
One block for each compound: values may come before it. Calls of active or inactive are those of the source. The calls are words filed in the database; no cut-off is given here.

Assays:
Nucleic Acid [1] = test: Binding affinity to Escherichia coli pBR322 assessed as DNA interstand cross link at 0.2 mM after 2 hrs by agarose gel electrophoresis in presence of 5 equiv glutathione; assay type: nucleic-acid assay
Procedure, shortened: (§1)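 EcoRI-linearized pBR322 plasmid DNA, N2-deaerated 15 min, mitomycin added from DMSO stock (final 0.1–0.2 mM) with nucleophile (GSH, Et3P or L-DTT, 5 equiv) from DMSO stock; incubated room temperature 2 h. DNA phenol/CHCl3-extracted, EtOH-precipitated, resuspended in 10 mM Tris/1 mM EDTA pH 8.0. Run on denaturing 1.2% alkaline agarose gel (40 mM NaOH, 1 mM EDTA), neutralized, stained, bands quantified.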

Nucleic Acid [2] = test: Binding affinity to Escherichia coli pBR322 assessed as DNA interstand cross link at 0.2 mM after 2 hrs by agarose gel electrophoresis in presence of 5 equiv of L-ditiothreitol; assay type: nucleic-acid assay; procedure, shortened: as §1
Nucleic Acid [3] = test: Binding affinity to Escherichia coli pBR322 assessed as DNA interstand cross link at 0.2 mM after 2 hrs by agarose gel electrophoresis in presence of 5 equiv of Et3P; assay type: nucleic-acid assay; procedure, shortened: as §1
[4] = Activation of the compound assessed as half life at 20 Equiv of Et3P by HPLC and TLC method; assay type: physicochemical
Procedure, shortened: (§2)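 Mitomycin at 0.03 mM final in buffered methanolic solution (0.1 M Tris-HCl, effective 'pH' 7.4), 25 °C, with added nucleophile (final 0.06–1.5 mM). Followed by UV–vis (200–600 nm) at ~373 nm, with mitosene products at ~313 nm, for more than two half-lives. Runs in duplicate and averaged. End-point 'pH' checked, mixtures analysed by HPLC and TLC against authentic samples.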

Nucleic Acid [5] = test: Binding affinity to Escherichia coli pBR322 assessed as DNA interstand cross link at 0.1 mM after 2 hrs by agarose gel electrophoresis in presence of 5 equiv of Et3P; assay type: nucleic-acid assay
Procedure, shortened: (§3)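 EcoRI-linearized pBR322 plasmid DNA, deaerated with N2 for 15 min. Mitomycin (0.1–0.2 mM final, from 5 mM DMSO stock) and nucleophile (Et3P, L-DTT or GSH, 5 equiv, 0.5 mM final) added, then incubated 2 h at room temperature. Concentration scan with Et3P over […]. DNA extracted with phenol/chloroform and ethanol-precipitated, run on denaturing 1.2% alkaline agarose gel (40 mM NaOH, 1 mM EDTA), neutralised, stained, bands quantified.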

Nucleic Acid [6] = test: Binding affinity to Escherichia coli pBR322 assessed as DNA interstand cross link at 0.1 mM after 2 hrs by agarose gel electrophoresis in presence of 5 equiv of L-ditiothreitol; assay type: nucleic-acid assay; procedure, shortened: as §3
[7] = Activation of the compound assessed as half life at 10 Equiv of Et3P by HPLC and TLC method; assay type: physicochemical; procedure, shortened: as §2
Nucleic Acid [8] = test: Binding affinity to Escherichia coli pBR322 assessed as DNA interstand cross link at 0.1 mM after 2 hrs by agarose gel electrophoresis in presence of 5 equiv glutathione; assay type: nucleic-acid assay; procedure, shortened: as §3
[9] = Stability of the compound at 2 Equiv of Et3P measured after 5 days by HPLC and TLC method; assay type: physicochemical; conditions: read-out: Stability; procedure, shortened: as §2
[10] = Activation of the compound assessed as half life at 5 Equiv of Et3P by HPLC and TLC method; assay type: physicochemical; procedure, shortened: as §2
[11] = Stability of the compound at 20 Equiv L-ditiothreitol measured after 3 days by HPLC and TLC method; assay type: physicochemical; conditions: read-out: Stability; procedure, shortened: as §2
[12] = Stability of the compound at 10 Equiv of L-ditiothreitol after 3 days by HPLC and TLC method; assay type: physicochemical; conditions: read-out: Stability; procedure, shortened: as §2
[13] = Activation of the compound assessed as half life at 50 Equiv of Et3P by HPLC and TLC method; assay type: physicochemical; procedure, shortened: as §2
Nucleic Acid [14] = test: Binding affinity to Escherichia coli pBR322 assessed as DNA interstand cross link at 0.05 to 0.25 mM after 2 hrs by agarose gel electrophoresis in presence of 5 equiv of Et3P; assay type: nucleic-acid assay; procedure, shortened: as §3
[15] = Stability of the compound measured after 5 days by HPLC and TLC method; assay type: physicochemical; conditions: read-out: Stability
Procedure, shortened: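 Mitomycin at 0.03 mM final in buffered methanolic solution (0.1 M Tris-HCl, effective 'pH' 7.4), 25 °C, […]. Followed by UV–vis (200–600 nm) at ~373 nm. Runs in duplicate and averaged. HPLC and TLC analysis at the end.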

[16] = Stability of the compound at 20 Equiv of glutathione measured after 3 days by HPLC and TLC method; assay type: physicochemical; conditions: read-out: Stability; procedure, shortened: as §2
[17] = Stability of the compound at 20 Equiv of L-ditiothreitol after 5 days by HPLC and TLC method; assay type: physicochemical; conditions: read-out: Stability; procedure, shortened: as §2
[18] = Stability of the compound at 10 Equiv of Et3P after 3 days by HPLC and TLC method; assay type: physicochemical; conditions: read-out: Stability; procedure, shortened: as §2
[19] = Stability of the compound at 50 Equiv of Et3P after 3 days by HPLC and TLC method; assay type: physicochemical; conditions: read-out: Stability; procedure, shortened: as §2
[20] = Stability of the compound at 10 Equiv of L-ditiothreitol after 5 days by HPLC and TLC method; assay type: physicochemical; conditions: read-out: Stability; procedure, shortened: as §2
[21] = Stability of the compound at 20 Equiv of Et3P after 3 days by HPLC and TLC method; assay type: physicochemical; conditions: read-out: Stability; procedure, shortened: as §2
[22] = Activation of the compound assessed as half life at 40 Equiv of Et3P by HPLC and TLC method; assay type: physicochemical; procedure, shortened: as §2
Nucleic Acid [23] = test: Binding affinity to Escherichia coli pBR322 assessed as DNA interstand cross link at 0.5 mM after 6 mins by agarose gel electrophoresis in presence of 20 equiv of Et3P; assay type: nucleic-acid assay

Activity (Nucleic Acid [1]): 2% | Activity (Nucleic Acid [2]): 2% | Activity (Nucleic Acid [3]): 3%
Structure (SMILES): CO[C@@]12[C@H](COC(N)=O)C3=C(C(=O)C(C)=C(N)C3=O)N1C[C@@H]1N[C@@H]12

Structure (SMILES): CO[C@@]12[C@H](COC(N)=O)C3=C(C(=O)C(C)=C(NC[C@H]4CC[C@@H](CNC5=C(C)C(=O)C6=C(C5=O)[C@@H](COC(N)=O)[C@@]5(OC)[C@H]7N[C@H]7CN65)SS4)C3=O)N1C[C@@H]1N[C@@H]12
half-life [4]: 3.12 h | Activity (Nucleic Acid [5]): 83% | Activity (Nucleic Acid [6]): 77% | half-life [7]: 6.24 h

Structure (SMILES): CO[C@@]12[C@H](COC(N)=O)C3=C(C(=O)C(C)=C(NCC4CCCCC(CNC5=C(C)C(=O)C6=C(C5=O)[C@@H](COC(N)=O)[C@@]5(OC)[C@H]7N[C@H]7CN65)SS4)C3=O)N1C[C@@H]1N[C@@H]12 (mixture of isomers)
Activity (Nucleic Acid [8]): 21% | remaining at 120 h [9]: < 10% | half-life [10]: 5.52 h | half-life [4]: 1.2 h | remaining at 72 h [11]: < 10% | Activity (Nucleic Acid [5]): 94% | remaining at 72 h [12]: < 10% | half-life [13]: 0.48 h | Activity (Nucleic Acid [14]): Active | remaining at 120 h [15]: < 10% | Activity (Nucleic Acid [6]): 95% | remaining at 72 h [16]: < 10% | half-life [7]: 1.92 h

Structure (SMILES): CO[C@@]12[C@H](COC(N)=O)C3=C(C(=O)C(C)=C(NCC(O)CCCCC(O)CNC4=C(C)C(=O)C5=C(C4=O)[C@@H](COC(N)=O)[C@@]4(OC)[C@H]6N[C@H]6CN54)C3=O)N1C[C@@H]1N[C@@H]12 (mixture of isomers)
remaining at 120 h [17]: < 10% | Activity (Nucleic Acid [8]): 7% | remaining at 72 h [18]: < 10% | remaining at 72 h [19]: < 10% | Activity (Nucleic Acid [5]): 4% | remaining at 120 h [15]: < 10% | remaining at 120 h [20]: < 10% | Activity (Nucleic Acid [6]): 6% | remaining at 72 h [21]: < 10% | remaining at 72 h [16]: < 10%

Structure (SMILES): CO[C@@]12[C@H](OC(N)=O)C3=C(C(=O)C(C)=C(NCC4CCCCC(CNC5=C(C)C(=O)C6=C(C5=O)[C@@H](OC(N)=O)[C@@]5(OC)[C@H]7N[C@H]7CN65)SSC(CNC5=C(C)C(=O)C6=C(C5=O)[C@@H](OC(N)=O)[C@@]5(OC)[C@H]7N[C@H]7CN65)CCCCC(CNC5=C(C)C(=O)C6=C(C5=O)[C@@H](OC(N)=O)[C@@]5(OC)[C@H]7N[C@H]7CN65)SS4)C3=O)N1C[C@@H]1N[C@@H]12 (stereo partly drawn)
half-life [4]: 1.99 h | half-life [22]: 1.01 h | Activity (Nucleic Acid [23]): 35%
